Reference: publication PMC2878397 (Journal of natural products, 2010)
Like-named read-outs stand apart in the source and are kept apart here.

What was measured:
9KB = 9KB in vitro test system; cited from earlier work
NF-κB p50 = biological target: T1, NF-κB p50 (Homo sapiens, UniProt P19838); assay: Enzyme-based ELISA NF-κB p50 assay; assay type: biochemical
T1 sequence (P19838 1-433 limits assumed): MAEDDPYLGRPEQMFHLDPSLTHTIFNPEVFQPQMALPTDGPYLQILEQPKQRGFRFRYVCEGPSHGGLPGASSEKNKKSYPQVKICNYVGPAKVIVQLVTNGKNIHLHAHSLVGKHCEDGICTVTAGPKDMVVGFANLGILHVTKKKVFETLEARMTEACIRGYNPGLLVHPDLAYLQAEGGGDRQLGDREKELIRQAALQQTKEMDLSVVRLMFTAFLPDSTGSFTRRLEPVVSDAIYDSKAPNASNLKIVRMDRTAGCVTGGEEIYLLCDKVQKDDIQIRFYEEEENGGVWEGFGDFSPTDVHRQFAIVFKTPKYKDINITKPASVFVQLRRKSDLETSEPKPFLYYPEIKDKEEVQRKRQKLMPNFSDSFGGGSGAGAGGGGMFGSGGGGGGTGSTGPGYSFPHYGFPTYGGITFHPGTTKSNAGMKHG

9PS = 9PS in vitro test system; cited from earlier work
NF-κB p65 = NF-κB p65 (Homo sapiens, UniProt Q04206); assay: Enzyme-based ELISA NF-κB p65 assay; assay type: biochemical
NF-κB p65, sequence (Q04206 whole entry, one chain of several): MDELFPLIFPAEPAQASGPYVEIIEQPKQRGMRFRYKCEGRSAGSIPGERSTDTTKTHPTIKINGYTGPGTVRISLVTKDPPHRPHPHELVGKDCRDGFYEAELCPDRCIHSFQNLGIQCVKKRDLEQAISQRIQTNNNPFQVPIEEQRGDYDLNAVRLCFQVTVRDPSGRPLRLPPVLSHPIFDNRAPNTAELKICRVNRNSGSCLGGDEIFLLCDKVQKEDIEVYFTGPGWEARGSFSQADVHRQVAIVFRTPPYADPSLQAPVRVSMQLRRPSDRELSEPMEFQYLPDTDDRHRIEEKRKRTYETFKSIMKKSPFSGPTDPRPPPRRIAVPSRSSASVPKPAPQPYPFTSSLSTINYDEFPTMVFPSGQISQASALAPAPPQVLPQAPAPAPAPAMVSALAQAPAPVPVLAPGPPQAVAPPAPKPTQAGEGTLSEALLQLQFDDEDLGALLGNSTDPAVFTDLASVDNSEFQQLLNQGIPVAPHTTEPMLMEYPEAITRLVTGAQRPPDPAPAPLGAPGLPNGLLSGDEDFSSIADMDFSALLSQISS

[1] = test system: HT-29 human colon cancer cells; assay: Cytotoxicity assay against HT-29 cells; assay type: cell-based; settings: for cytotoxicity ED50: HT-29 cells, three days incubation, SRB; for IC50: Homo sapiens, HT-29, 72 h, read-out: cytotoxicity ED50
Method in brief: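 Trypsinized HT-29 cells seeded in 96-well plates with test compound in DMSO; DMSO-only wells as negative control, paclitaxel as positive control. Incubated 3 days at 37 °C, 5% CO2. Cells fixed, held 30 min at room temperature, water-washed, air-dried overnight, then stained with sulforhodamine B. Dye released in tris-base buffer, absorbance read at 515 nm. Cytotoxicity calculated against negative control, reported as ED50 (μM).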

P388 leukemia cells = settings: cited from earlier work

3-hydroxy-4,3′,5′-trimethoxy-trans-stilbene [Compound 9]
cytotoxicity ED50 (9KB): 0.01 µg/mL | IC50 (NF-κB p50; read-out: NF-κB p50 inhibition IC50, HeLa nuclear extract, ELISA): > 10 µM | cytotoxicity ED50 (9PS): 0.1 µg/mL | IC50 (NF-κB p65; read-out: NF-κB p65 inhibition IC50, HeLa nuclear extract, ELISA): > 10 µM | cytotoxicity ED50 [1]: 8.7 µM

C=C(C)[C@H]1Cc2c(oc3c(CC=C(C)C)c(O)c(CC=C(C)C)c(O)c3c2=O)-c2c(O)cc(O)c(O)c21 [Compound 1, (5R)-5,6-dihydro-1,3,4,8,10-pentahydroxy-5-isopropenyl-9,11-bis(3-methyl-2-butenyl)-7H-benzo[c]xanthen-7-one]
IC50 (NF-κB p50): 2 µM | IC50 (NF-κB p65): > 10 µM

C=C(C)c1cc2c(=O)c3c(O)c(CC=C(C)C)c(O)cc3oc2c2c1C(=O)C(O)=C(CC=C(C)C)C2=O [Compound 3, 4,8,10-trihydroxy-5-isopropenyl-2,9-bis(3-methyl-2-butenyl)-7-benzo[c]xanthen-2,4,7-trione]
cytotoxicity ED50 [1]: >10 µM

CC(C)=CCc1c(O)c(CC=C(C)C)c2oc3c(c(=O)c2c1O)C(C=C(C)C)Oc1cc(O)c(O)cc1-3 (stereo not shown) [Compound 4, 2,3,8,10-tetrahydroxy-6-(2-methylpropenyl)-9,11-bis(3-methyl-2-butenyl)-6H[1]benzopyrano[4,3-b]benzopyran-7-one]
IC50 (NF-κB p50): > 10 µM | IC50 (NF-κB p65): > 10 µM

CC1(C)C=Cc2cc3c(cc2O1)Oc1cc(O)ccc1C(O)=C3 [Compound 5, 2,2-dimethyl-2H-benzo{6,7-oxepino[3,2-g]}chromene-7,10-diol]
IC50 (NF-κB p50): > 10 µM | IC50 (NF-κB p65): > 10 µM | IC50 [1]: 10.7 µM

C=C(C)[C@H]1Cc2c(oc3cc(O)c(CC=C(C)C)c(O)c3c2=O)C2=C1C(=O)C(O)=C(CC=C(C)C)C2=O [Compound 6, artonin O]
IC50 (NF-κB p50): > 10 µM | IC50 (NF-κB p65): > 10 µM

C=C(C)[C@H]1Cc2c(oc3c4c(cc(O)c3c2=O)OC(C)(C)C=C4)-c2c(O)cc(O)c(O)c21 [Compound 7, artobiloxanthone]
IC50 (NF-κB p50): 3.7 µM | IC50 (NF-κB p65): 2.3 µM | cytotoxicity ED50 [1]: >10 µM

CC1(C)C=Cc2c(cc(O)c3c(=O)c4c(oc23)-c2c(O)cc(O)c3c2C(C4)C(C)(C)O3)O1 (stereo not shown) [Compound 8, cycloartobiloxanthone]
IC50 (NF-κB p50): > 10 µM | IC50 (NF-κB p65): > 10 µM

CC(C)=CCc1c(-c2cc(O)c(O)cc2O)oc2c3c(cc(O)c2c1=O)OC(C)(C)C=C3 [artonin E]
cytotoxicity ED50 (P388 leukemia cells): 0.06 µg/mL

COc1cc(O)c2c(=O)c3cc4c5c(c(O)cc(O)c5c3oc2c1)OC4(C)C [artonin K]
IC50 [1]: > 10 µM
